{"data": "Measured values of several laboratories", "target": "Acetylcholinesterase (ache, Electrophorus electricus, UniProt O42275)", "read-out": "enzyme activity", "action": "inhibitor", "method": "Ellman", "note": "Protocols differ between the studies behind these lines."}
{"SMILES": "COc1cccc2cc(C(=O)NCCN3CCN(Cc4ccccc4)CC3)oc12", "IC50 [µM]": 4}
{"SMILES": "CC1=C(C)C(=O)O[C@@H]([C@](C)(O)[C@H]2CC[C@H]3[C@@H]4[C@@H]5O[C@@H]5[C@@]5(O)CC=CC(=O)[C@]5(C)[C@H]4CC[C@]23C)C1", "IC50 [µM]": 107}
{"SMILES": "CC=C1[C@H]2C=C(C)C[C@]1(N)c1cc(C#N)c(=O)[nH]c1C2", "IC50 [µM]": 33.9}
{"SMILES": "C#CCNc1nc(NCCCC2CCN(Cc3ccccc3)CC2)c(C#N)cc1C#N", "IC50 [µM]": 0.0047}
{"SMILES": "Cc1c(C(=O)[C@H]2[C@H](c3cn(C)c4ccccc34)[C@H]3CCCN3[C@]23C(=O)Nc2cc(Cl)ccc23)cnn1-c1ccccc1", "IC50 [µM]": "> 100"}
{"SMILES": "O=C(NNS(=O)(=O)c1ccc(Br)cc1)C(=O)NNS(=O)(=O)c1ccc(Br)cc1", "notes": "with preincubation", "IC50 [µM]": 3.28}
{"SMILES": "CCOc1ccc(C=NNC(=S)NCC(=O)c2ccccc2O)cc1", "IC50 [µM]": 420}
{"SMILES": "Cc1c(C(=O)[C@H]2[C@H](c3c[nH]c4ccccc34)[C@H]3CSCN3[C@]23C(=O)Nc2ccccc23)cnn1-c1ccccc1", "IC50 [µM]": 57.1}
{"SMILES": "O=C(NCCN1CCN(Cc2ccccc2)CC1)c1cc2ccccc2o1", "IC50 [µM]": 18.5}
{"SMILES": "CC=C1[C@H]2C=C(C)C[C@]1(N)c1cc(OCCCC)c(=O)[nH]c1C2", "IC50 [µM]": 110}
{"SMILES": "O=C(CNC(=S)NN=Cc1ccc([N+](=O)[O-])cc1)c1ccc([N+](=O)[O-])cc1", "IC50 [µM]": 446}
{"SMILES": "CC=C1[C@H]2C=C(C)C[C@]1(N(C)C)c1ccc(=O)[nH]c1C2", "IC50 [µM]": 0.61}
{"SMILES": "COc1cc2c(cc1OC)CN(S(=O)(=O)CCc1cn(-c3cnc4ccccc4c3)nn1)CC2", "IC50 [µM]": 0.028}
{"SMILES": "COc1cccc2cc(C(=O)NCC3CCN(Cc4ccccc4)CC3)oc12", "IC50 [µM]": 19.9}
{"SMILES": "CC=C1[C@H]2C=C(C)C[C@]1(N)c1cc(O)c(=O)[nH]c1C2", "IC50 [µM]": 0.53}
{"SMILES": "Cc1c(C(=O)[C@H]2[C@H](c3c[nH]c4ccccc34)[C@H]3CCCN3[C@]23C(=O)Nc2cc(Cl)ccc23)cnn1-c1ccccc1", "IC50 [µM]": "> 100"}
{"SMILES": "CC=C1[C@H]2C=C(C)C[C@]1(N)c1ccc(OC)nc1C2", "IC50 [µM]": 3.67}
{"SMILES": "C#CCN(C)c1nc(NCCCC2CCN(Cc3ccccc3)CC2)c(C#N)cc1C#N", "IC50 [µM]": 0.00619}
{"SMILES": "C#CCNC(=O)c1cc2ccc(N(CC)CC)cc2oc1=O", "pH": "pH 7.6", "IC50 [µM]": "> 50"}
{"SMILES": "CC=C1[C@H]2C=C(C)C[C@]1(N)c1cc(F)c(=O)[nH]c1C2", "IC50 [µM]": 1.23}
{"SMILES": "Cc1c(C(=O)[C@H]2[C@H](c3c[nH]c4ccc(Br)cc34)[C@H]3CSCN3[C@]23C(=O)Nc2ccc([N+](=O)[O-])cc23)cnn1-c1ccccc1", "IC50 [µM]": 24.1}
